ChEMBL document CHEMBL5149984, “Discovery of HN37 as a Potent and Chemically Stable Antiepileptic Drug Candidate” (J Med Chem, 2021)

Columns and labels:
[1] = target: T1, Potassium voltage-gated channel subfamily KQT member 4 (Homo sapiens) (UniProt P56696); test: Agonist activity at human KCNQ4 channel expressed in CHO cells assessed as amplitude change of outward current at 10 uM by patch clamp method; format: cell-based; settings: filed as agonist
T1 sequence (whole entry): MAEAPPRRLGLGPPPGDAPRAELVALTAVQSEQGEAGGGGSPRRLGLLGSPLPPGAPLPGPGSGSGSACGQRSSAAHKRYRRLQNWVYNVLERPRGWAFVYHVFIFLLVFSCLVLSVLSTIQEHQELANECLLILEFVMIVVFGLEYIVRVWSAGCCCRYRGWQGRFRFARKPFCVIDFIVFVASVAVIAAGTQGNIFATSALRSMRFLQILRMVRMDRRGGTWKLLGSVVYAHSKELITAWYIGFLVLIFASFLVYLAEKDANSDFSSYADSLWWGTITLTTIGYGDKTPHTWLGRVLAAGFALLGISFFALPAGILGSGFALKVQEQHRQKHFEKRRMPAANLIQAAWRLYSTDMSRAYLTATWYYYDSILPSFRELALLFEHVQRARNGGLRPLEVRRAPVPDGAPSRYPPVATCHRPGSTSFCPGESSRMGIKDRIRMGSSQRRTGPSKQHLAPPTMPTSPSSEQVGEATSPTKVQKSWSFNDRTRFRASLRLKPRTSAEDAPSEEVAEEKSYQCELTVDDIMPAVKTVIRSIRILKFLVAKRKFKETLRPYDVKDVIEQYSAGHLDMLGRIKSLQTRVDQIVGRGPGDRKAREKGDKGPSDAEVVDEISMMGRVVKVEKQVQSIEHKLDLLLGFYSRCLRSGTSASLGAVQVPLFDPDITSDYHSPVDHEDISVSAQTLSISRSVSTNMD
Method in brief: (§1)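 Whole-cell patch clamp at room temperature on CHO cells (DMEM/F12, 10% FBS) transiently co-transfected with EGFP and hKCNQ1, rKCNQ2, rKCNQ3 A278T, hKCNQ4 or hKCNQ5; KCNQ2/3 at 1:1 cDNA ratio. Pipette solution 145 mM KCl, 5 mM MgATP, pH 7.3; bath 140 mM NaCl, 5 mM KCl, pH 7.4, under perfusion. V1/2 from Boltzmann fits; I/I0 is current amplitude with versus without compound; n = 4−6.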

Mus musculus = test: Anticonvulsant activity in MES induced Kunming mouse model of seizure at 60 mg/kg, po; format: functional
Method in brief: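 MES test in male KM mice. Compounds freshly suspended in 0.5% CMC-Na and given by gavage at 20 mL/kg; 160 V stimulus through ear clips. Protection scored as absence of hindlimb tonic extension; time course at 0.25, 0.5, 1 and 2 h, otherwise tested at 1 h. ED50 from dose−response by nonlinear regression; Fisher's exact test versus vehicle.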

[2] = Cmax in Sprague-Dawley rat at 6 mg/kg, po measured upto 24 hrs by LC-MS/MS method; format: ADME, organism-based; design: time < 24 hrs, dose 6 mg/kg, route po; settings: in vivo
Method in brief: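 Male SD rats (180−220 g) given single oral doses of 2, 6 and 20 mg/kg; handled as in the mouse PK study (fasted 12 h before and 2 h after dosing, 5% DMSO/5% Tween 80/90% saline formulation). In a separate 6 mg/kg p.o. set, blood and brain were sampled together. Plasma and brain levels by LC−MS/MS.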

CYP2B6 = CYP2B6 (Homo sapiens, UniProt P20813); test: Inhibition of human liver microsome CYP2B6 at 0.10 to 50 uM preincubated with NADPH for 0.5 hrs followed by substrate addition by LC-MS/MS method relative to control; format: ADME; settings: liver microsomes, dose 0.1-50 µM
[3] = target: Potassium voltage-gated channel subfamily KQT member 2/member 3 (Rattus norvegicus) (UniProt O88943+O88944); test: Agonist activity at rat KCNQ2/3 channel expressed in CHO cells assessed as shift of half voltage of maximal activation at 0.1 uM by patch clamp method; format: cell-based; settings: filed as agonist; method in brief: as §1
[4] = AUC(0 to t) in Kunming mouse plasma at 5 mg/kg, po measured upto 24 hrs by LC-MS/MS method; format: ADME, organism-based; design: dose 5 mg/kg, time < 24 hrs, route po
Method in brief: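 KM male mice (18−24 g), fasted 12 h before and 2 h after dosing. HN37 given orally at 5 mg/kg in 5% DMSO/5% Tween 80/90% saline, or iv at 2 mg/kg after dilution in saline with 1% Tween 80; n = 3 per time point. Blood sampled 0.25–24 h (from 0.083 h after iv); whole brain taken after oral dosing. Plasma and brain extracted with acetonitrile, quantified by LC−MS/MS; AUC0−t by trapezoidal method.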

Rattus norvegicus = species: Rattus norvegicus; test: Potency index, ratio of Topiramate ED50 to test compound ED50 for anticonvulsant activity in MES induced rat model of seizure after 1 hr; format: functional
CYP2D6 = CYP2D6 (Homo sapiens, UniProt P10635); test: Inhibition of human liver microsome CYP2D6 at 0.10 to 50 uM preincubated with NADPH for 0.5 hrs followed by substrate addition by LC-MS/MS method relative to control; format: ADME; settings: liver microsomes, dose 0.1-50 µM
[5] = Metabolic stability in human liver microsomes assessed as intrinsic clearance; format: ADME, Microsome; settings: read-out: CLH
Cytochrome P450 2C19 = Cytochrome P450 2C19 (Homo sapiens, UniProt P33261); test: Time dependent inhibition of human liver microsome CYP2C19 preincubated for 0.5 hrs in presence or absence of NADPH followed by substrate addition by LC-MS/MS method; format: ADME, microsomes
Method in brief: (§2)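 Human liver microsomes preincubated 0.5 h with 0.10–50 μM test compound, with or without NADPH, then CYP-specific probe substrate added and incubation continued. Metabolite measured by LC-MS/MS; % activity remaining relative to no-compound control; IC50 fitted by Probit model. For CYP3A4, midazolam 1′-hydroxylation and testosterone 6β-hydroxylation were read separately.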

[6] = AUC(0 to t) in Sprague-Dawley rat at 6 mg/kg, po measured upto 24 hrs by LC-MS/MS method; format: ADME, organism-based; design: dose 6 mg/kg, time < 24 hrs, route po; settings: in vivo
Method in brief: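 Male SD rats (180−220 g) dosed orally at 2, 6 or 20 mg/kg in escalating fashion, handled as in the mouse study: 12 h fast, acetonitrile extraction of plasma, LC−MS/MS quantification. AUC0−t by trapezoidal method to the last measurable concentration.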

Cytochrome P450 2D6 = Cytochrome P450 2D6 (Homo sapiens, UniProt P10635); test: Time dependent inhibition of human liver microsome CYP2D6 preincubated for 0.5 hrs in presence or absence of NADPH followed by substrate addition by LC-MS/MS method; format: ADME, microsomes; method in brief: as §2
[7] = Oral bioavailability in Kunming mouse plasma at 5 mg/kg measured upto 24 hrs by LC-MS/MS method; format: ADME, organism-based
Method in brief: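 Male KM mice (18−24 g) fasted 12 h before and 2 h after dosing, given 5 mg/kg orally in 5% DMSO/5% Tween 80/90% normal saline (n = 3 per time point). Aortic blood taken at 0.25–24 h and whole brain collected. Acetonitrile extraction with internal standard, then LC−MS/MS. Bioavailability calculated against the 2 mg/kg i.v. arm.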

[8] = Neurotoxicity in Kunming mouse assessed as motor impairment rate at 90 mg/kg, po after 1 hr by rotarod test; format: toxicity, organism-based; settings: in vivo
Method in brief: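 Male KM mice dosed intragastrically with compound freshly suspended in 0.5% CMC-Na. Rotarod performance scored 1 h after dosing as the fraction of animals showing motor impairment. Fisher's exact test versus vehicle; TD50 from nonlinear dose−response fit.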

Sequence of CYP2B6 (P20813 whole entry): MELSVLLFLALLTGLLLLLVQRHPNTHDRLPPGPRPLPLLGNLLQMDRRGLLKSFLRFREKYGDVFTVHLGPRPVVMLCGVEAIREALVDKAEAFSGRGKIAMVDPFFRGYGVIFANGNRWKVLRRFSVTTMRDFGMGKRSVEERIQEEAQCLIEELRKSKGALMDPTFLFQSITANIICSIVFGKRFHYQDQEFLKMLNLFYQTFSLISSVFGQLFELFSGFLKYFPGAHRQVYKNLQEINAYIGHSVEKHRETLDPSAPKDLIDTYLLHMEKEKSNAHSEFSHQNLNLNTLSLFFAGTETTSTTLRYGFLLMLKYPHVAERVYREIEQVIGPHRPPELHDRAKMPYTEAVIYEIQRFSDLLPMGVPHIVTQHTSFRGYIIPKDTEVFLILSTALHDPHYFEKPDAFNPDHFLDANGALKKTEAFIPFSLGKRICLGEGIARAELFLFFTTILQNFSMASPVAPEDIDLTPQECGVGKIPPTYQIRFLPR
Sequence of Cytochrome P450 2C19 (P33261 whole entry): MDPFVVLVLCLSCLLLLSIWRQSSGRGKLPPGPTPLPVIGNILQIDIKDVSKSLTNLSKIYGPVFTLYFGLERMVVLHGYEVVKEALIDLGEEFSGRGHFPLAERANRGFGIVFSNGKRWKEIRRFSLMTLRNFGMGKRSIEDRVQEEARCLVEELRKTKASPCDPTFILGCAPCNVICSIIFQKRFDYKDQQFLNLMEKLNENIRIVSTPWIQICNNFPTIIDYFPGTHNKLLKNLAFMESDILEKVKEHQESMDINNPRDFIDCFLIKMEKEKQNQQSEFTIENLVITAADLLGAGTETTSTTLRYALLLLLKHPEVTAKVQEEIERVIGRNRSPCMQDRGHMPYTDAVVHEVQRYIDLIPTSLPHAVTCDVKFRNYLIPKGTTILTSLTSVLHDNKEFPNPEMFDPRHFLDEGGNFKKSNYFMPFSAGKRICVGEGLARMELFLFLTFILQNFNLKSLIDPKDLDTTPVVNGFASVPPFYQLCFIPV
Sequence of CYP2D6 (P10635 whole entry): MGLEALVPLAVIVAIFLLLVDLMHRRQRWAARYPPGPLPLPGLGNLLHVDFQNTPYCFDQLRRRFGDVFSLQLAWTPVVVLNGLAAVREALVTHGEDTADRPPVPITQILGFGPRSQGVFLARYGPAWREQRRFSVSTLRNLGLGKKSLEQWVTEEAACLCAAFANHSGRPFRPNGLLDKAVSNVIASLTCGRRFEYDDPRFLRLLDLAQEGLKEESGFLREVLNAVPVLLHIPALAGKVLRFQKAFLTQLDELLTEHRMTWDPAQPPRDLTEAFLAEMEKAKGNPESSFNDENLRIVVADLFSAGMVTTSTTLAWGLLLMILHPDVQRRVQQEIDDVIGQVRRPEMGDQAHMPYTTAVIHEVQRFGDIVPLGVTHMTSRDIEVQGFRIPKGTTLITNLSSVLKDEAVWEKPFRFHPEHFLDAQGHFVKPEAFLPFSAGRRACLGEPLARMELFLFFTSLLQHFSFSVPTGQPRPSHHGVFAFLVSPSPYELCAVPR
Sequence of Cytochrome P450 2D6 (P10635 whole entry): as above

Compound	Activity [1]	Activity (Mus musculus) [%]	Cmax [2] [ng/mL]	inhibition at 0.5 h, up to 50 µM (CYP2B6) [%]	Activity [3] [mV]	AUC(0-t) at 24 h [4] [ng·h/mL]	Ratio ED50 (Rattus norvegicus)	inhibition at 0.5 h, up to 50 µM (CYP2D6) [%]	CLint scaled [5] [mL/min/kg]	IC50 (Cytochrome P450 2C19) [µM]	AUC(0-t) at 24 h [6] [ng·h/mL]	IC50 (Cytochrome P450 2D6) [µM]	bioavailability [7] [%]	Activity [8] [%]
CCOC(=O)Nc1ccc(NCc2ccc(F)cc2)cc1N [EZOGABINE]	2.85	62.5	–	–	–	–	–	–	–	–	–	–	–	–
C#CCN(Cc1ccc(F)cc1)c1cc(C)c(NC(=O)OC)c(C)c1	–	–	264	< 25	-60.2	321	18.7	< 25	62.7	> 50	1130	> 50	24.2	62.5
